# Laboratory results as given in ChEMBL document CHEMBL3352645, “Bioactive 6S-styryllactone constituents of Polyalthia parviflora” (J Nat Prod, 2014).
# Active and inactive are the calls of the source. No cut-off for these calls is given here.
# Legend:
# Format in all cases: functional, cell-based
# HepG2 = assay: Cytotoxicity against human HepG2 cells after 72 hrs by MTT assay; conditions: for IC50: HepG2, 72 h
# Outline: (§1)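 Hep G2 and MDA-MB-231 plated at 1 × 10^4 cells per well in triplicate with various compound concentrations. At 72 h medium removed, MTT (0.5 mg/mL) added for 1 h at 37 °C, crystals solubilized in DMSO, absorbance at 550 nm. Doxorubicin control; IC50 as mean of triplicates.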
# [1] = (§2) Antiinflammatory activity in human neutrophils assessed as inhibition of fMLP/CB-induced elastase release after 5 mins by spectrophotometry; conditions: Neutrophil
# Outline: (§3)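 Neutrophils equilibrated with MeOSuc-Ala-Ala-Pro-Val-p-nitroanilide (100 μM) at 37 °C for 2 min, then exposed to compound 5 min. Activated with CB (0.5 μg/mL) plus FMLP (100 nM). Elastase release (azurophilic degranulation) followed as absorbance change at 405 nm; IC50 = concentration giving 50% inhibition; n = 3.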
# A549 = assay: Cytotoxicity against human A549 cells after 72 hrs by MTT assay; conditions: for IC50: A549, 72 h
# Outline: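 A549 seeded at 5 × 10^3 cells per well in triplicate, exposed to various compound concentrations. After 72 h medium replaced by MTT (0.5 mg/mL), 1 h at 37 °C; formazan dissolved in DMSO, absorbance read at 550 nm. Doxorubicin control; IC50 as mean of triplicates.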
# [2] = (§4) Antiinflammatory activity in human neutrophils assessed as inhibition of fMLP/CB-induced superoxide anion generation after 5 mins by spectrophotometry; conditions: Neutrophil
# Outline: (§5)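 Cells with 0.5 mg/mL ferricytochrome c and 1 mM Ca2+ equilibrated 37 °C for 2 min, compound added 5 min, then cytochalasin B (1 μg/mL) 3 min before FMLP (100 nM) activation for 10 min. SOD-inhibitable ferricytochrome c reduction monitored continuously at 550 nm under stirring; IC50 from 50% inhibition; n = 3.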
# MDA-MB-231 = assay: Cytotoxicity against human MDA-MB-231 cells after 72 hrs by MTT assay; conditions: for IC50: MDA-MB-231, 72 h; outline: as §1
# Neutrophil [3] = assay: as §2; outline: as §3
# Neutrophil [4] = assay: as §4; outline: as §5
SMILES,IC50 [1],IC50 [2],IC50 (HepG2),IC50 (A549),IC50 (MDA-MB-231),inhibition (Neutrophil [3]),inhibition (Neutrophil [4]),Activity (HepG2),Activity (A549),Activity (MDA-MB-231)
CO[C@H](c1ccccc1)[C@@H](O)[C@@H]1CC=CC(=O)O1,–,–,> 10 µM,> 10 µM,> 10 µM,inactive,inactive,–,–,–
O=C1C=CC[C@@H]([C@H](O)[C@@H](O)c2ccccc2)O1,–,–,> 10 µM,–,–,inactive,inactive,–,–,–
O=C1C=CC[C@@H]([C@@H](O)[C@@H](O)c2ccccc2)O1,–,–,> 10 µM,> 10 µM,> 10 µM,inactive,inactive,–,–,–
COc1cccc2c1C(=O)c1c(O)c3c(c(O)c1C2=O)C[C@@](O)(C(=O)CO)C[C@@H]3O[C@H]1C[C@H](N)[C@H](O)[C@H](C)O1 [DOXORUBICIN],–,–,–,0.87 µM,0.88 µM,–,–,–,–,–
O=c1cccc(/C=C/c2ccccc2)o1,6.8 µM,11.6 µM,> 10 µM,> 10 µM,> 10 µM,–,–,–,–,–
O=C1C[C@H]2C[C@H](O1)[C@H](O)[C@@H](c1ccccc1)O2,–,–,–,–,–,inactive,inactive,inactive,inactive,inactive
CO[C@@H](c1ccccc1)[C@H](O)[C@@H]1CC=CC(=O)O1,–,–,> 10 µM,> 10 µM,> 10 µM,inactive,inactive,–,–,–

# Now from value to compound, other results behind:
IC50 [1],IC50 [2],SMILES,IC50 (HepG2),IC50 (A549),IC50 (MDA-MB-231),inhibition (Neutrophil [3]),inhibition (Neutrophil [4]),Activity (HepG2),Activity (A549),Activity (MDA-MB-231)
15.4 µM,8.3 µM,O=C1C=CC[C@@H](/C=C/c2ccccc2)O1,> 10 µM,> 10 µM,> 10 µM,–,–,–,–,–
14.6 µM,8.1 µM,O=C1C=CC(O)[C@H](/C=C/c2ccccc2)O1 (stereo partly specified),> 10 µM,7.9 µM,> 10 µM,–,–,–,–,–
19.8 µM,21.2 µM,O=C1C=CC[C@@H]([C@@H]2O[C@H]2c2ccccc2)O1,> 10 µM,> 10 µM,> 10 µM,–,–,–,–,–
1.9 µM,6.3 µM,CNC(=O)c1cc(Oc2ccc(NC(=O)Nc3ccc(Cl)c(C(F)(F)F)c3)cc2)ccn1 [SORAFENIB],–,–,–,–,–,–,–,–
–,30 µM,O=C1C=CC[C@@H]([C@H](O)[C@H](Cl)c2ccccc2)O1,> 10 µM,> 10 µM,> 10 µM,–,–,–,–,–
